# Measurements from ChEMBL document CHEMBL4425125, “Development of a Dual-Acting Antibacterial Agent (TNP-2092) for the Treatment of Persistent Bacterial Infections” (J Med Chem, 2016).
# How the values were obtained:
# [1] = tested on: Staphylococcus aureus; experiment: Antimicrobial activity against Staphylococcus aureus isogenic forms expressing gyrA S84L and parC S80F mutant by agar dilution method; assay type: functional
# In short: (§1)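 MIC (μg/mL) on otherwise isogenic derivatives of S. aureus ATCC 29213 that carry the rifamycin-resistance allele rpoB H481Y and/or the quinolone-resistance alleles parC S80F and gyrA S84L. The wild-type parent is the reference strain. MICs were determined both by agar dilution and by broth dilution, tested side by side on the same panel.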
# [2] = tested on: Staphylococcus aureus; experiment: Antimicrobial activity against Staphylococcus aureus isogenic forms expressing gyrA S84L mutant by broth dilution method; assay type: functional; in short: as §1
# [3] = Inhibition of wild type Staphylococcus aureus RNA polymerase assessed as reduction in RNA product formation
# [4] = Inhibition of RIF-resistant Staphylococcus aureus RNA polymerase RpoB H481Y mutant assessed as reduction in RNA product formation
# [5] = tested on: Staphylococcus aureus; experiment: Antimicrobial activity against wild type Staphylococcus aureus by agar dilution method; assay type: functional; in short: as §1
# [6] = tested on: Staphylococcus aureus; experiment: Antimicrobial activity against Staphylococcus aureus isogenic forms expressing gyrA S84L mutant by agar dilution method; assay type: functional; in short: as §1
# [7] = tested on: Staphylococcus aureus; experiment: Antimicrobial activity against wild type Staphylococcus aureus by broth dilution method; assay type: functional; in short: as §1
# [8] = tested on: Staphylococcus aureus; experiment: Antimicrobial activity against Staphylococcus aureus isogenic forms expressing parC S80F mutant by agar dilution method; assay type: functional; in short: as §1
# [9] = tested on: Staphylococcus aureus; experiment: Antimicrobial activity against Staphylococcus aureus isogenic forms expressing parC S80F mutant by broth dilution method; assay type: functional; in short: as §1
# [10] = tested on: Staphylococcus aureus; experiment: Antimicrobial activity against Staphylococcus aureus isogenic forms expressing gyrA S84L and parC S80F mutant by broth dilution method; assay type: functional; in short: as §1
# [11] = tested on: Staphylococcus aureus; experiment: Antimicrobial activity against Staphylococcus aureus isogenic forms expressing rpoB H481Y mutant by agar dilution method; assay type: functional; in short: as §1
# [12] = tested on: Staphylococcus aureus; experiment: Antimicrobial activity against Staphylococcus aureus isogenic forms expressing rpoB H481Y mutant by broth dilution method; assay type: functional; in short: as §1
# [13] = tested on: Staphylococcus aureus; experiment: Antimicrobial activity against Staphylococcus aureus isogenic forms expressing rpoB H481Y and gyrA S84L mutant by agar dilution method; assay type: functional; in short: as §1
# [14] = tested on: Staphylococcus aureus; experiment: Antimicrobial activity against Staphylococcus aureus isogenic forms expressing rpoB H481Y and gyrA S84L mutant by broth dilution method; assay type: functional; in short: as §1
# [15] = tested on: Staphylococcus aureus; experiment: Antimicrobial activity against Staphylococcus aureus isogenic forms expressing rpoB H481Y and parC S80F mutant by agar dilution method; assay type: functional; in short: as §1
# [16] = tested on: Staphylococcus aureus; experiment: Antimicrobial activity against Staphylococcus aureus isogenic forms expressing rpoB H481Y and parC S80F mutant by broth dilution method; assay type: functional; in short: as §1
# [17] = tested on: Staphylococcus aureus; experiment: Antimicrobial activity against Staphylococcus aureus isogenic forms expressing rpoB H481Y/gyrA S84L/parC S80F mutant by agar dilution method; assay type: functional; in short: as §1
# [18] = tested on: Staphylococcus aureus; experiment: Antimicrobial activity against Staphylococcus aureus isogenic forms expressing rpoB H481Y/gyrA S84L/parC S80F mutant by broth dilution method; assay type: functional; in short: as §1
# [19] = tested on: Staphylococcus aureus; experiment: Antimicrobial activity against methicillin-sensitive Staphylococcus aureus clinical isolates by broth dilution method; assay type: functional
# [20] = tested on: Staphylococcus aureus; experiment: Antimicrobial activity against methicillin-resistant Staphylococcus aureus clinical isolates by broth dilution method; assay type: functional
# [21] = tested on: Staphylococcus epidermidis; experiment: Antimicrobial activity against methicillin-sensitive Staphylococcus epidermidis clinical isolates by broth dilution method; assay type: functional
# [22] = tested on: Staphylococcus epidermidis; experiment: Antimicrobial activity against methicillin-resistant Staphylococcus epidermidis clinical isolates by broth dilution method; assay type: functional; conditions: Staphylococcus epidermidis
# [23] = tested on: Streptococcus pyogenes; experiment: Antimicrobial activity against Streptococcus pyogenes clinical isolates by broth dilution method; assay type: functional
# [24] = tested on: Streptococcus agalactiae; experiment: Antimicrobial activity against Streptococcus agalactiae clinical isolates by broth dilution method; assay type: functional
# [25] = tested on: Streptococcus pneumoniae; experiment: Antimicrobial activity against Streptococcus pneumoniae clinical isolates by broth dilution method; assay type: functional
# [26] = tested on: Staphylococcus aureus; experiment: Bactericidal activity against methicillin-sensitive Staphylococcus aureus 29213 infected in mouse macrophages assessed as induction of bacterial kill at 4 ug/ml in presence of 4 ug/ml rifampin after 24 hrs; assay type: functional
# [27] = Half life in iv dosed mouse plasma; assay type: ADME, organism-based
# [28] = Half life in iv dosed rat plasma; assay type: ADME, organism-based
# [29] = Half life in iv dosed rabbit plasma; assay type: ADME, organism-based, Oryctolagus cuniculus
# [30] = Half life in iv dosed dog plasma; assay type: ADME, organism-based, Canis lupus familiaris
# [31] = Plasma clearance in iv dosed rat; assay type: ADME, organism-based
# [32] = Plasma clearance in iv dosed rabbit; assay type: ADME, organism-based, Oryctolagus cuniculus
# [33] = Plasma clearance in iv dosed dog; assay type: ADME, organism-based, Canis lupus familiaris
# [34] = tested on: Staphylococcus aureus; experiment: Antimicrobial activity against methicillin-sensitive Staphylococcus aureus infected in mouse skin abscess model; assay type: functional
# [35] = tested on: Staphylococcus epidermidis; experiment: Antimicrobial activity against Staphylococcus epidermidis infected in mouse skin abscess model; assay type: functional
# [36] = tested on: Streptococcus pyogenes; experiment: Antimicrobial activity against Streptococcus pyogenes infected in mouse skin abscess model; assay type: functional
# [37] = tested on: Staphylococcus epidermidis; experiment: Antimicrobial activity against Staphylococcus epidermidis infected in rat central venous catheter infection model assessed as reduction in bacterial load; assay type: functional
# [38] = tested on: Streptococcus pyogenes; experiment: Antimicrobial activity against Streptococcus pyogenes infected in rat central venous catheter infection model assessed as reduction in bacterial load; assay type: functional
# [39] = tested on: Staphylococcus aureus; experiment: Antimicrobial activity against methicillin-sensitive Staphylococcus aureus infected in rat central venous catheter infection model assessed as reduction in bacterial load; assay type: functional
# [40] = tested on: Staphylococcus aureus; experiment: Antimicrobial activity against Staphylococcus aureus infected in rat […] model assessed as reduction in bacterial load in granuloma pouch fluid at 5 to 25 mg/kg, iv administered as single dose; assay type: functional
# [41] = tested on: Staphylococcus aureus; experiment: Antimicrobial activity against methicillin-resistant Staphylococcus aureus 67-0; assay type: functional
# [42] = tested on: Staphylococcus aureus; experiment: Bactericidal activity against methicillin-resistant Staphylococcus aureus 67-0; assay type: functional
# [43] = molecular target: Topoisomerase IV (Staphylococcus aureus) (UniProt P0C1U9+P0C1S7)
# [44] = molecular target: DNA gyrase (Staphylococcus aureus) (UniProt P0A0K8+P20831)
# [45] = tested on: Staphylococcus aureus
# [46] = molecular target: DNA topoisomerase 2-alpha (Homo sapiens) (UniProt P11388)
# [47] = Volume of distribution in iv dosed dog; conditions: in vivo
# [48] = Volume of distribution in iv dosed dog; conditions: in vivo; remark: listed apart in the source
# [49] = tested on: Staphylococcus aureus; experiment: Antimicrobial activity against Staphylococcus aureus ATCC 29213 assessed as mutation preventive concentration
# [50] = tested on: Staphylococcus aureus; experiment: […] activity against Staphylococcus aureus ATCC 29213 assessed as induction of bacterial kill at […] in presence of 1 ug/ml rifampin after 24 hrs
structure (smiles),measurement,setting,value
CO[C@H]1/C=C/O[C@@]2(C)Oc3c(C)c(O)c4c(O)c(c(/C=N/N5CCC(N(C)C6([C@@H]7CCN(c8c(F)cn9c(=O)c(C(=O)O)cc(C%10CC%10)c9c8C)C7)CC6)CC5)c(O)c4c3C2=O)NC(=O)/C(C)=C\C=C\[C@H](C)[C@H](O)[C@@H](C)[C@@H](O)[C@@H](C)[C@H](OC(C)=O)[C@@H]1C,MIC,[1],0.008 µg/mL
same,MIC,[2],0.015 µg/mL
same,IC50,[3],0.034 µM
same,IC50,[4],> 25 µM
same,MIC,[5],0.008 µg/mL
same,MIC,[6],0.008 µg/mL
same,MIC,[7],0.015 µg/mL
same,MIC,[8],0.008 µg/mL
same,MIC,[9],0.015 µg/mL
same,MIC,[10],0.015 µg/mL
same,MIC,[11],0.06 µg/mL
same,MIC,[12],0.12 µg/mL
same,MIC,[13],0.12 µg/mL
same,MIC,[14],0.5 µg/mL
same,MIC,[15],0.06 µg/mL
same,MIC,[16],0.25 µg/mL
same,MIC,[17],0.25 µg/mL
same,MIC,[18],2 µg/mL
same,MIC50,[19],0.008 µg/mL
same,MIC90,[19],0.015 µg/mL
same,MIC50,[20],0.015 µg/mL
same,MIC90,[20],0.015 µg/mL
same,MIC50,[21],≤ 0.008 µg/mL
same,MIC90,[21],0.008 µg/mL
same,MIC50,[22],0.008 µg/mL
same,MIC90,[22],0.5 µg/mL
same,MIC,[23],0.008 to 0.12 µg/mL
same,MIC50,[23],0.03 µg/mL
same,MIC90,[23],0.12 µg/mL
same,MIC,[24],0.06 to 2 µg/mL
same,MIC50,[24],0.12 µg/mL
same,MIC90,[24],0.25 µg/mL
same,MIC,[25],0.06 to 0.25 µg/mL
same,MIC50,[25],0.12 µg/mL
same,MIC90,[25],0.12 µg/mL
same,Activity,[26],>99.9%
same,half-life,[27],0.4 to 4.1 h
same,half-life,[28],0.4 to 4.1 h
same,half-life,[29],0.4 to 4.1 h
same,half-life,[30],1.6 to 11.7 h
same,clearance,[31],1.17 to 6 mL/min/kg
same,clearance,[32],1.17 to 6 mL/min/kg
same,clearance,[33],0.167 to 1.33 mL/min/kg
same,ED50,[34],1.4 to 3.8 mg/kg
same,ED50,[35],4.8 to 10.7 mg/kg
same,ED50,[36],4.8 to 10.7 mg/kg
same,Activity,[37],>3.1 log10CFU
same,Activity,[38],>3.1 log10CFU
same,Activity,[39],2.8 - 3.4 log10CFU
same,Activity,[40],1 - 3.4 log10CFU
same,MIC,[41],0.008 µg/mL
same,MBC,[42],0.5 µg/mL
same,CC50,[43],1.7 µM
same,CC50,[44],1.5 µM
same,CC50,[45],2.7 µM
same,CC50,[46],> 150 µM
same,Vd,[47],0.09 to 0.17 L/kg
same,Vd,[48],0.09 to 0.17 L/kg
same,Activity,[49],0.12 µg/mL
same,Activity,[50],>=99.9%
